Measurements: ChEMBL document CHEMBL4257469, “Deciphering the role of hydrophobic and hydrophilic bile acids in angiogenesis using in vitro and in vivo model systems” (Medchemcomm, 2017)
Activity calls are given as the source filed them. The rule behind the calls is not given here.

What was measured:
Danio rerio [1] = species: Danio rerio; assay: Antiangiogenic activity in Tg(fli:eGFP) zebrafish embryo assessed as effect on phynotypic changes after 72 hrs post fertilization by fluorescence microscopic analysis; assay type: functional, organism-based
How it was run: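 Tg(fli1:eGFP) zebrafish embryos were selected at 48 hpf, 20–25 per well, and exposed to bile acids at 6.25, 12.5 and 25 μM in embryo water from DMSO stocks. Vehicle was 0.1% DMSO. At 72 hpf the solutions were replaced with fresh embryo water. Embryos were anesthetized with tricaine and imaged by stereo and fluorescence microscopy for sub-intestinal vessel sprouting and branching. Two experiments, 50 embryos per group.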

Danio rerio [2] = species: Danio rerio; assay: Pro-angiogenic activity in Tg(fli:eGFP) zebrafish embryo assessed as increase in sprouting and branching of sub-intestinal vessels (after 72 hrs post fertilization by fluorescence microscopic analysis; assay type: functional, organism-based
How it was run: (§1)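 Tg(fli1:eGFP) embryos selected at 48 hpf, 20–25 per well, raised at 28.5 °C. Bile acids (DMSO stock, diluted in embryo water) given at 6.25, 12.5 or 25 μM; 0.1% DMSO as vehicle control. Solutions replaced with fresh water at 72 hpf, embryos anaesthetised with tricaine and sub-intestinal vessels imaged by fluorescence. Scored as percentage of embryos; two experiments, 50 embryos/group.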

HUVEC [3] = assay: Pro-angiogenic activity in HUVEC assessed as stress fiber formation at 12.5 uM after overnight incubation by FITC-conjugated phalloidin staining based confocal microscopic analysis; assay type: functional, cell-based; details: Homo sapiens
How it was run: (§2)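 HUVECs grown to 70% confluency on coverslips and treated with bile acids overnight. Fixed in 4% paraformaldehyde for 5 min and blocked with 1% BSA/0.1% Triton X-100 for 2 h. Stained with anti-VE-cadherin (1:200, 4 °C overnight) plus Alexa-488 secondary, FITC-phalloidin (1:100) for F-actin, and DAPI. Confocal imaging; repeated twice.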

Danio rerio [4] = species: Danio rerio; assay: Toxicity in zebrafish embryo assessed as reduction in embryo survival up to 50 uM; assay type: organism-based; details: in vivo
HUVEC [5] = assay: Pro-angiogenic activity in HUVEC assessed as decrease in cell-to-cell contact at 12.5 uM after overnight incubation by FITC-conjugated phalloidin staining based confocal microscopic analysis; assay type: functional; details: Homo sapiens; how it was run: as §2
HUVEC [6] = assay: Increase in VEGFR2 m-RNA expression in HUVEC at 12.5 uM after 12 to 24 hrs by RT-qPCR analysis; assay type: functional, cell-based; details: Homo sapiens
How it was run: (§3)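 HUVECs treated with 12.5 μM bile acid or DMSO for 12 and 24 h. Total RNA extracted and 1 μg reverse-transcribed. SYBR-green qPCR for VEGFR1/VEGFR2: 95 °C 10 min, then 40 cycles of 95 °C 5 s / 60 °C 30 s. ΔΔCT normalised to GAPDH and expressed as fold change over control; repeated twice.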

HUVEC [7] = assay: Induction of angiogenesis in HUVEC assessed as increase in tube formation at 12.5 uM after overnight incubation by inverted microscopic analysis; assay type: functional, cell-based; details: Homo sapiens
How it was run: (§4)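 Wells coated with Matigel:plain EBM-2 (1:1). HUVECs added at 2 × 10⁵ cells/well with bile acid (12.5 or 25 μM) or vehicle and left overnight. Bright-field images at 10× from five fields per well; nodes and tube lengths counted. Triplicate, three independent experiments; one-way ANOVA with Dunnett's test.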

Danio rerio [8] = species: Danio rerio; assay: Pro-angiogenic activity in Tg(fli:eGFP) zebrafish embryo assessed as arcades formation at 12.5 uM after 72 hrs post fertilization by fluorescence microscopic analysis; assay type: functional, organism-based; how it was run: as §1
Danio rerio [9] = species: Danio rerio; assay: Pro-angiogenic activity in Tg(fli:eGFP) zebrafish embryo assessed as increase in branching of sub-intestinal veins at 12.5 uM after 72 hrs post fertilization by fluorescence microscopic analysis; assay type: functional, organism-based; how it was run: as §1
HUVEC [10] = assay: Increase in VEGFR1 m-RNA expression in HUVEC at 12.5 uM after 12 to 24 hrs by RT-qPCR analysis; assay type: functional, cell-based; details: Homo sapiens; how it was run: as §3
HUVEC [11] = assay: Induction of angiogenesis in HUVEC assessed as increase in tube length at 12.5 uM after overnight incubation by inverted microscopic analysis; assay type: functional, cell-based; details: Homo sapiens; how it was run: as §4
HUVEC [12] = assay: Induction of angiogenesis in HUVEC assessed as increase in number of nodes at 12.5 uM after overnight incubation by inverted microscopic analysis relative to control; assay type: functional, Homo sapiens; how it was run: as §4
HUVEC [13] = assay: Pro-angiogenic activity in HUVEC assessed as decrease in VE-cadherin expression at 12.5 uM after overnight incubation by FITC-conjugated phalloidin staining based confocal microscopic analysis; assay type: functional, cell-based; details: Homo sapiens; how it was run: as §2
Danio rerio [14] = species: Danio rerio; assay: Pro-angiogenic activity in Tg(fli:eGFP) zebrafish embryo at 6.25 uM after 72 hrs post fertilization by fluorescence microscopic analysis; assay type: functional, organism-based; how it was run: as §1
Danio rerio [15] = species: Danio rerio; assay: Pro-angiogenic activity in Tg(fli:eGFP) zebrafish embryo assessed as sub-intestinal vein baskets extending towards ventral side at 12.5 uM after 72 hrs post fertilization by fluorescence microscopic analysis; assay type: functional, organism-based; how it was run: as §1
HUVEC [16] = assay: Decrease in MMP9 level in HUVEC at 12.5 uM after 24 hrs by ELISA; assay type: functional, cell-based; details: Homo sapiens
How it was run: (§5)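 HUVECs in 6-well plates treated with 12.5 μM bile acid or DMSO vehicle. Medium supernatant collected 12 and 24 h after treatment. MMP9 measured by ELISA with HRP read-out at 405 nm, concentration interpolated from an MMP9 standard curve. Experiments done in duplicate.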

HUVEC [17] = assay: Antiangiogenic activity in HUVEC assessed as inhibition of endothelial tube formation at 25 uM after overnight incubation by inverted microscopic analysis; assay type: functional, cell-based; details: Homo sapiens
How it was run: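 HUVECs at passages 2–5 were seeded at 2 × 10^5 cells per well on a gelled basement membrane matrix, made as Matrigel mixed 1:1 with plain EBM-2. Bile acids were added at 12.5 and 25 μM, with DMSO as vehicle control, and cells were treated overnight. Bright-field images were taken at 10× from five fields per well. Nodes and tube lengths were quantified. Runs were in triplicate; statistics by one-way ANOVA (Dunnett).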

HUVEC [18] = assay: Cytotoxicity against HUVEC assessed as reduction in cell death up to 12.5 uM after 24 hrs by MTT assay; assay type: cell-based; details: human
How it was run: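 HUVECs (passages 2–5, complete EBM-2) seeded at 5 × 10³ cells/well and left 24 h to adhere. Serum-starved 4 h, then exposed to bile acids (serial dilutions, 100 to 6.25 μM) in complete medium for 24 h. MTT added for 4 h at 37 °C, formazan dissolved in DMSO, absorbance read at 550 nm. Run in triplicate; three independent experiments.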

HUVEC [19] = assay: Increase in MMP9 level in HUVEC at 12.5 uM after 24 hrs by ELISA; assay type: functional, cell-based; details: Homo sapiens; how it was run: as §5
HUVEC [20] = assay: Increase in wound healing in HUVEC at 12.5 uM after 18 to 24 hrs by phase contrast microscopic analysis; assay type: functional, cell-based; details: Homo sapiens
How it was run: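 HUVECs grown to a confluent monolayer in 12-well plates and serum-deprived overnight. Scratched with a p200 tip, washed with DPBS, then given complete EBM-2 with 12.5 μM bile acid or DMSO vehicle. Imaged from a marked reference point at 0 h and after 18–24 h (phase contrast, 10×); percentage of migrated cells versus control. Triplicate; Dunnett's test.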

HUVEC [21] = assay: Cytotoxicity against HUVEC assessed as reduction in cell viability at 6.25 to 100 uM after 24 hrs by MTT assay; assay type: cell-based; details: human
How it was run: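 HUVECs at passages 2–5 were seeded at 5 × 10^3 cells per well in complete EBM-2 and allowed to adhere for 24 h. They were serum-starved 4 h, then given serially diluted bile acids (100 to 6.25 μM) in complete medium for 24 h. MTT was added for 4 h at 37 °C. Formazan was dissolved in DMSO and absorbance read at 550 nm. Three independent experiments.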

Danio rerio [22] = species: Danio rerio; assay: Pro-angiogenic activity in Tg(fli:eGFP) zebrafish embryo assessed as increase in sprouting of sub-intestinal veins at 12.5 uM after 72 hrs post fertilization by fluorescence microscopic analysis; assay type: functional, organism-based; how it was run: as §1

## O=c1cc(N2CCOCC2)oc2c(-c3ccccc3)cccc12
Danio rerio [1]
  Activity: Active

## C[C@H](CCC(=O)O)[C@H]1CC[C@H]2[C@@H]3[C@H](O)C[C@@H]4C[C@H](O)CC[C@]4(C)[C@H]3CC[C@]12C [CHENODIOL]
Danio rerio [2]
  Activity: Dose-dependent effect
HUVEC [3]
  Activity: Active
Danio rerio [4]
  Activity: Non-Toxic
HUVEC [5]
  Activity: Active
HUVEC [6]
  Activity: Active
HUVEC [7]
  Activity: Active
Danio rerio [8]
  Activity: Active
Danio rerio [9]
  Activity: Active
HUVEC [10]
  Activity: Active
HUVEC [11]
  Activity: Active
HUVEC [12]
  Activity: 150%
HUVEC [13]
  Activity: Active
Danio rerio [14]
  Activity: Active
Danio rerio [15]
  Activity: Active
HUVEC [16]
  Activity: Active
HUVEC [17]
  Activity: inactive
HUVEC [18]
  Activity: Non-Toxic
HUVEC [19]
  Activity: Active
HUVEC [20]
  Activity: Active
HUVEC [21]
  Activity: Non-Toxic
Danio rerio [22]
  Activity: Active
